According to ChEMBL document CHEMBL1159122 (Bioorg Med Chem, 2010):
Each block holds one molecule with its values, some of them ahead of it. Activity calls are given as the source filed them. No cut-off for these calls is given here.

Columns and labels:
[1] = target: T1, Prostaglandin G/H synthase 1 (Mus musculus, UniProt P22437); assay: Inhibition of COX1 in mouse RAW264.7 cells by enzyme immunoassay; assay type: cell-based
T1 sequence (P22437 whole entry): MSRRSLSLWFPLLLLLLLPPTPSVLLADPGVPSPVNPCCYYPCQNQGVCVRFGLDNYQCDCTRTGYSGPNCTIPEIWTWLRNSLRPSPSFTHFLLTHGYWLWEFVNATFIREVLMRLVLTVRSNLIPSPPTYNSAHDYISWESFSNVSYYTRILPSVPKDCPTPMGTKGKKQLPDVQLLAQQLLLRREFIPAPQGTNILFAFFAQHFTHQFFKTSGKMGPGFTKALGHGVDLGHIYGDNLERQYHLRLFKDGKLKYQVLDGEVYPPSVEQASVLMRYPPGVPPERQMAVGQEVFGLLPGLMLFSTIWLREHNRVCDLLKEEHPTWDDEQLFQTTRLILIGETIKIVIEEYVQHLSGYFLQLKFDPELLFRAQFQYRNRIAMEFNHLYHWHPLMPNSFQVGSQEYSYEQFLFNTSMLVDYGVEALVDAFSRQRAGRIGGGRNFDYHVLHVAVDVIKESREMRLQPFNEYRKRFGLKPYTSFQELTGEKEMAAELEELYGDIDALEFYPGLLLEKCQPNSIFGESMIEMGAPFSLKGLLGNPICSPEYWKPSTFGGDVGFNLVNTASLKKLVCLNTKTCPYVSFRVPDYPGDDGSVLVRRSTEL
How it was run: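 RAW 264.7 cells (5×10^5/well) grown overnight in DMEM with 10% FBS, then washed with PBS. Cells were not LPS-stimulated. Serum-free, phenol red-free DMEM; compound pretreatment 1 h at 37 °C, then 30 µM arachidonic acid for 30 min at 37 °C. PGE2 in the medium measured by EIA.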

THP-1 [2] = assay: Antiinflammatory activity in human THP1 cells assessed as inhibition of LPS-induced TNFalpha release at 1 uM by ELISA; assay type: functional
How it was run: (§1)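 THP-1 monocytes differentiated to macrophages over 72 h with conditioned medium from cells given 200 ng/mL PMA for 24 h, washed, and rested 24 h. Cells pretreated with compound (0.01–10 uM) for 1 h at 37 °C, then stimulated with 100 ng/mL LPS for 24 h. TNF-α release measured, mean ± SD of duplicates.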

[3] = target: T2, Polyunsaturated fatty acid 5-lipoxygenase (Homo sapiens, UniProt P09917); assay: Inhibition of LOX5 in human PMBL by enzyme immunoassay
T2 sequence (P09917 whole entry): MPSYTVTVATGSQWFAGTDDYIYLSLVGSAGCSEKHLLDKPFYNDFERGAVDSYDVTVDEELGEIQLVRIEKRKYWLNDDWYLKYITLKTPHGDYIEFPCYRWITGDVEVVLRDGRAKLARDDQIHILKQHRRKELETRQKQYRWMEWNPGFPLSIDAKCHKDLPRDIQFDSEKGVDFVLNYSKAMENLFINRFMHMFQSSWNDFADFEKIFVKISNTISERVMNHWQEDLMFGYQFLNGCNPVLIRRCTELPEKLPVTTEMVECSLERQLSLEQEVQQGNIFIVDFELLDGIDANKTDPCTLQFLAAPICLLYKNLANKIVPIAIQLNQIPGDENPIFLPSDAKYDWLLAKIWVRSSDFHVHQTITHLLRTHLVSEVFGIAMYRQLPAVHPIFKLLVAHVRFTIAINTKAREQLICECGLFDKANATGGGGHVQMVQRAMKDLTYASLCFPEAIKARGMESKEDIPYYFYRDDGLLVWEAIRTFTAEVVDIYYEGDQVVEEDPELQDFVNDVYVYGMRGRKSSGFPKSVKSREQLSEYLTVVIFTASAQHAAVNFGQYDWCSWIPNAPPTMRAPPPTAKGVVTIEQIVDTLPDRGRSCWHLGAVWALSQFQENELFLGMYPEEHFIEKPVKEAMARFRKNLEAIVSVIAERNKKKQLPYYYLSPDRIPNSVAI
How it was run: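 Human peripheral blood mononuclear leukocytes (5×10^6 cells/mL) in HBSS pH 7.4, preincubated with compound 15 min at 37 °C. Stimulated with 30 µM A23187 for 15 min at 37 °C, stopped with 1 N HCl, neutralized with NaOH and centrifuged. Supernatant LTB4 measured by EIA.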

[4] = target: T3, Prostaglandin G/H synthase 2 (Homo sapiens) (UniProt P35354); assay: Inhibition of human recombinant COX2 expressed in insect Sf9 cells at 10 uM by enzyme immunoassay
T3 sequence (whole entry): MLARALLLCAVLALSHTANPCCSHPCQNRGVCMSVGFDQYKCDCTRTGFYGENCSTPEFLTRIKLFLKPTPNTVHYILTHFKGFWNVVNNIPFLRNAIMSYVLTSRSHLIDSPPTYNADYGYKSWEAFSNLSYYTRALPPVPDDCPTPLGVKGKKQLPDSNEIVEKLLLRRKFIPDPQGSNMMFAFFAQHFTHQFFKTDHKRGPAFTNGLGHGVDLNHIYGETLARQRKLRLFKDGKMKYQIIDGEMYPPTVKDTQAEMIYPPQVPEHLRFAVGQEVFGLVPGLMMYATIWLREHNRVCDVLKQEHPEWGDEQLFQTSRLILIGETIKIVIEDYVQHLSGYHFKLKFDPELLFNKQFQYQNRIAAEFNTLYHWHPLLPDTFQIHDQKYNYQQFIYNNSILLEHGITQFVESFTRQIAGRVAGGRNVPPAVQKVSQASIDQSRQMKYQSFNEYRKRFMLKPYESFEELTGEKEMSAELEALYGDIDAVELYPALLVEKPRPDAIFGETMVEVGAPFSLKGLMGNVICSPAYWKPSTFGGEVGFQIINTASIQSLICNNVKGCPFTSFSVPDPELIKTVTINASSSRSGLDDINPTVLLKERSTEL

[5] = target: T4, Prostaglandin G/H synthase 1 (Homo sapiens, UniProt P23219); assay: Inhibition of human recombinant COX1 in human platelets at 10 uM by enzyme immunoassay
T4 sequence (P23219 whole entry): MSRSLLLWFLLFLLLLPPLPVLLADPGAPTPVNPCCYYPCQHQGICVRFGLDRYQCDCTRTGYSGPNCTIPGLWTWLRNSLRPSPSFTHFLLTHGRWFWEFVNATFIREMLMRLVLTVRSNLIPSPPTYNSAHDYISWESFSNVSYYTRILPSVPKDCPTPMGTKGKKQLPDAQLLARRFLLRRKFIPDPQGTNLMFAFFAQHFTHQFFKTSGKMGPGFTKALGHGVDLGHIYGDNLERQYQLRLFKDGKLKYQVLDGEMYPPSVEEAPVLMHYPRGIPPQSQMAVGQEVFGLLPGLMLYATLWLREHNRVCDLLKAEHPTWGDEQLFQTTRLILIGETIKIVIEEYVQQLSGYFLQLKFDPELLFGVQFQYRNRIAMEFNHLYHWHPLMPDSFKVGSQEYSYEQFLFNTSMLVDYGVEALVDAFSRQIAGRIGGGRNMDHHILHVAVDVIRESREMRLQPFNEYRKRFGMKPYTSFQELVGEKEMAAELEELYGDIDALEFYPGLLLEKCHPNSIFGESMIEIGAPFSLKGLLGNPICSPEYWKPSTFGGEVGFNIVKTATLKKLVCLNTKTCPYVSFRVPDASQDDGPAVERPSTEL
How it was run: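 Washed human platelets (5×10^7 cells/mL) in modified HEPES buffer pH 7.4, preincubated with compound 15 min at 37 °C. Reaction started with 100 µM arachidonic acid, run 15 min at 37 °C, stopped with 1 N HCl. PGE2 quantified by EIA.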

THP-1 [6] = assay: Antiinflammatory activity in human THP1 cells assessed as inhibition of LPS-induced TNFalpha release at 10 uM by ELISA; assay type: functional; how it was run: as §1
[7] = target: T5, Prostaglandin G/H synthase 2 (Mus musculus, UniProt Q05769); assay: Inhibition of COX2 in mouse RAW264.7 cells by enzyme immunoassay
T5 sequence (Q05769 whole entry): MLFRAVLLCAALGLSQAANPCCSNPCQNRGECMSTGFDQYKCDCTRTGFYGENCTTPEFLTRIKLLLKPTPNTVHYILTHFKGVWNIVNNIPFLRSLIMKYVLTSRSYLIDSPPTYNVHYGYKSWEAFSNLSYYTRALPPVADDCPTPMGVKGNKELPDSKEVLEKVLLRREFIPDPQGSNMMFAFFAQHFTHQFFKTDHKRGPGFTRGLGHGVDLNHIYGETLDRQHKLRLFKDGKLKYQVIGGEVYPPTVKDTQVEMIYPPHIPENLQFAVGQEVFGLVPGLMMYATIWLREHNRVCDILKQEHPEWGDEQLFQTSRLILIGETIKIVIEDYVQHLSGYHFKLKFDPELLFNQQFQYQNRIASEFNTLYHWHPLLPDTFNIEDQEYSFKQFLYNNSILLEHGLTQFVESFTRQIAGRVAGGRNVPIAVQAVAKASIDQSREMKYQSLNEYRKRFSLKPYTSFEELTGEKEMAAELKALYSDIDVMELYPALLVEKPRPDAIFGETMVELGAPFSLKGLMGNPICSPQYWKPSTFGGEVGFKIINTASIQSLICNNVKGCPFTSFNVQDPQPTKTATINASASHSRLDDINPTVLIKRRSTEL

THP-1 [8] = assay: Antiinflammatory activity in human THP1 cells assessed as inhibition of LPS-induced TNFalpha release by ELISA; assay type: functional, cell-based
How it was run: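 Differentiated THP-1 macrophages were used. They were made by 72 h culture in conditioned medium from THP-1 cells treated with 200 ng/mL PMA for 24 h, washed and rested 24 h. Cells were preincubated with compounds at 0.01, 0.1, 1 and 10 µM for 1 h at 37 °C, then stimulated with 100 ng/mL LPS for 24 h. Duplicate determinations, mean ± SD.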

[9] = target: T6, Prostaglandin G/H synthase 2 (Homo sapiens, UniProt P35354); assay: Inhibition of human recombinant COX2 expressed in insect Sf9 cells by enzyme immunoassay
T6 sequence (P35354 whole entry): T3 sequence (whole entry)

[10] = target: T4, Prostaglandin G/H synthase 1; assay: Inhibition of human recombinant COX1 in human platelets by enzyme immunoassay
How it was run: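 Source was washed human platelets (5×10^7 cells/mL) in modified HEPES buffer, pH 7.4. Compounds were preincubated 15 min at 37 °C, then 100 µM arachidonic acid was added for 15 min at 37 °C. The reaction was stopped with 1 N HCl. COX-1 activity was read as PGE2 by EIA.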

[11] = target: T3, Prostaglandin G/H synthase 2 (Homo sapiens); settings: THP-1, at 10 µM
[12] = target: Mitogen-activated protein kinase 14 (Homo sapiens) (UniProt Q16539); assay: Inhibition of p38alpha MAPK at 10 uM
Chain of Mitogen-activated protein kinase 14 (Homo sapiens) (Q16539 whole entry): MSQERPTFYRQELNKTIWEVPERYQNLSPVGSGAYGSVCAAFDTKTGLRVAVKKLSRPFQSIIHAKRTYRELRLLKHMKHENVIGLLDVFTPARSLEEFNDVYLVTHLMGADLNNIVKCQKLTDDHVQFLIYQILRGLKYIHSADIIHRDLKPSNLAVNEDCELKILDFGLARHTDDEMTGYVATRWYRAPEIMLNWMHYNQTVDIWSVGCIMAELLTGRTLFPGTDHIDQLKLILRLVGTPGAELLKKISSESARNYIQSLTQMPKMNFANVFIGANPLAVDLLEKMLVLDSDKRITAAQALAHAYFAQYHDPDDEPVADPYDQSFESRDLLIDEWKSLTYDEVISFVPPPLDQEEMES

IC50 [3]: 470 nM
inhibition [4]: 23%
IC50 [1]: 1.5 µM
inhibition [5]: 39%
IC50 [7]: 18.1 µM
SMILES: O=[N+]([O-])c1ccc2c(c1)S(c1ccc(Br)cc1)=NS2(=O)=O (stereo unspecified)
Activity (THP-1 [6]): inactive

IC50 (THP-1 [8]): 440 nM
IC50 [9]: 1700 nM
IC50 [3]: 1220 nM
IC50 [10]: 6.7 µM
IC50 [1]: 2.1 µM
inhibition [11]: 77%
inhibition [12]: inactive
IC50 [7]: 4.4 µM
SMILES: O=[N+]([O-])c1ccc2c(c1)S(=O)(=O)N=S2c1ccc(Br)cc1 (stereo unspecified)
inhibition at 10 µM (THP-1 [6]): 92%

inhibition [4]: 27%
inhibition [5]: 17%
SMILES: NS(=O)(=O)c1ccc2c(c1)S(c1ccc(Br)cc1)=NS2(=O)=O (stereo unspecified)

Continued, molecule first:

SMILES: COc1ccc2c(c1)c(CC(=O)NCCc1ccccc1)c(C)n2C(=O)c1ccc(Cl)cc1
IC50 [1]: 56.7 µM

SMILES: C[C@@H]1C[C@H]2[C@@H]3CCC4=CC(=O)C=C[C@]4(C)[C@@]3(F)[C@@H](O)C[C@]2(C)[C@@]1(O)C(=O)CO [DEXAMETHASONE]
inhibition at 1 µM (THP-1 [2]): 89%

SMILES: Cc1ccc(-c2cc(C(F)(F)F)nn2-c2ccc(S(N)(=O)=O)cc2)cc1
Activity (THP-1 [6]): inactive

SMILES: CS(=O)(=O)Nc1ccc([N+](=O)[O-])cc1OC1CCCCC1 [NS-398]
IC50 [1]: 63.7 µM
